Key:
[1] = target: T1, human orotate phosphoribosyltransferase (HsOPRT) (Homo sapiens, UniProt P11172); experiment: HsOPRT inhibition assay; assay type: biochemical; conditions: for inhibition of HsOPRT: at D-DIAB or L-DIAB concentrations of 200 μM
T1 sequence (P11172 1-214 limits assumed): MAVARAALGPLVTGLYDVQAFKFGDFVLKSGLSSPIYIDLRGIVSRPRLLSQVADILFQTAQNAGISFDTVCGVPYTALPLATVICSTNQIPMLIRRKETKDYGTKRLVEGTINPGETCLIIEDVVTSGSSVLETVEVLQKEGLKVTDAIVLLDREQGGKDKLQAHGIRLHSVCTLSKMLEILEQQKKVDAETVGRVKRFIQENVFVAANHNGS
Summary of the method: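 Human OPRT, 200 nM, at 25 °C in 50 mM Tris-HCl pH 8.0 with 5 mM MgCl₂. Substrates are 500 μM orotidine 5′-monophosphate and 1 mM pyrophosphate, with bis-phosphate iminoaltritol test compound present. Reaction followed by absorbance at 266 nm. Ki derived from initial rates measured in triplicate.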

[2] = target: T2, Saccharomyces cerevisiae adenine phosphoribosyltransferase (ScAPRT) (Saccharomyces cerevisiae, UniProt P49435); experiment: ScAPRT inhibition assay; assay type: biochemical
T2 sequence (P49435 1-187): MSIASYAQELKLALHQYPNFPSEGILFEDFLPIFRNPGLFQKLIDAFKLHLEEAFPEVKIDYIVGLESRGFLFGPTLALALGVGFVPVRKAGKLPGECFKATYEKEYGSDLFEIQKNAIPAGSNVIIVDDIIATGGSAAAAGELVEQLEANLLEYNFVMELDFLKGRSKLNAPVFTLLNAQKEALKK

[3] = target: T3, Plasmodium falciparum orotate phosphoribosyltransferase (PfOPRT) (Plasmodium falciparum, UniProt Q8I3Y0); experiment: PfOPRT inhibition assay; assay type: biochemical
T3 sequence (Q8I3Y0 1-281): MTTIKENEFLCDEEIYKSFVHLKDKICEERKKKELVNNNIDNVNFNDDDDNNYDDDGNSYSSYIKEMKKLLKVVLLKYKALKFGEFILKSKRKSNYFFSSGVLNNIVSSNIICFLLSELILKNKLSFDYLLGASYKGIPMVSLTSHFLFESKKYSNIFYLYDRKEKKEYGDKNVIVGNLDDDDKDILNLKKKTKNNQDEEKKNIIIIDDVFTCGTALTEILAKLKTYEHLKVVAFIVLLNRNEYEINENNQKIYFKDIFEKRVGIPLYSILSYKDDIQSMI

[4] = target: T2, Saccharomyces cerevisiae adenine phosphoribosyltransferase (ScAPRT); conditions: read-out: KM for PRPP (ScAPRT); previously reported substrate KM; cited from earlier work

O=P(O)(O)OC[C@H]1N[C@H](COP(=O)(O)O)[C@@H](O)[C@H]1O (stereo in doubt) [L-DIAB, L-2,5-dideoxy-2,5-imino-altritol 1,6-bisphosphate]
Ki [1]: > 200 µM
inhibition of HsOPRT [1]: no apparent inhibition
Ki [2]: 14.9 ± 2.9 µM
Ki [3]: 103 ± 17 µM

O=P(O)(O)OC[C@H]1O[C@H](OP(=O)(O)OP(=O)(O)O)[C@H](O)[C@@H]1O [PRPP, 5-phospho-α-D-ribosyl 1-pyrophosphate]
Km [4]: 20 µM

O=P(O)(O)OC[C@H]1N[C@H](COP(=O)(O)O)[C@@H](O)[C@@H]1O [D-DIAB, D-2,5-dideoxy-2,5-imino-altritol 1,6-bisphosphate]
inhibition of HsOPRT [1]: no apparent inhibition
selectivity for D-DIAB over L-DIAB in PfOPRT inhibition ([3]; ratio of Ki values, Table 1): 3 fold

Source: paper PMC6568317 (ACS chemical biology, 2017)
